# PubChem BioAssay AID651654 (Broad Institute, 2012)
# “And” between values parts separate entries of the source, which are not always exact repeats. Identical values can stand only once. Out of some 360,000 compounds screened, about 740 (0.21%) were called active.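 The calls were made as follows: active = mean lysis activity across replicates of at least 80%, whatever share of replicates individually reach that level; inactive = mean lysis activity below 80%.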 Only a selection was taken, and actives are over-represented in it overall. More than one record can exist for a structure, and the calls need not agree.
# Test: Cryptococcus neoformans cell lysis inducers, primary screen, AK release luminescence, single concentration (AID 651654)
# Settings: C. neoformans lysis, adenylate kinase release luminescence, 4 h; at 15 µM; stronger effect = higher value; normalised: neutral wells 0, clomiphene wells 100
# In short: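 Material: C. neoformans cells | Amount: Yeast cell density of 5 × 10^6 cells/mL | Medium: Fresh YPD growth medium | Dosing: Single dose | Times: Static 4 h at 37 °C with compound, 1 h detection | Detection: AK luminescence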
row,SMILES,lysis activity
1,COc1cccc(S(=O)(=O)Nc2ccc3c(c2)[C@@H]2C[C@H](CC(=O)NC4CCCCC4)O[C@H](CO)[C@@H]2O3)c1,116% (active)
2,Cc1ccc(S(=O)(=O)Nc2cccc3c2O[C@@H](CN(C)CC2CCCCC2)[C@H](C)CN([C@@H](C)CO)C3=O)cc1,-1.1% (inactive)
3,COc1ccc(C2=Nc3ccccc3NC(=O)C2N(C(=O)c2cc3ccccc3[nH]2)c2ccccc2)cc1 (stereo unspecified),101% (active)
4,CO[C@@H]1CN(C)C(=O)c2cc(NC(=O)C3CC3)ccc2OC[C@@H](C)N(Cc2ccc(F)cc2)C[C@@H]1C,1.45% (inactive)
5,Cc1ccc(OCCCC(=O)NC(C)c2ccccc2)c(C)c1 (stereo unspecified),3.6% (inactive)
6,COc1ccc(S(=O)(=O)Nc2ccc3c(c2)C(=O)N([C@@H](C)CO)C[C@H](C)[C@@H](CN(C)C(=O)Nc2ccc4c(c2)OCO4)OCCCC[C@@H](C)O3)cc1,49.4% (inactive)
7,C[C@@H]1CN([C@H](C)CO)S(=O)(=O)c2ccc(C3=CCCC3)cc2O[C@H]1CN(C)C(=O)c1ccccc1,2.54% (inactive)
8,COc1cccc(S(=O)(=O)Nc2ccc3c(c2)[C@H]2C[C@H](CC(=O)N4CCCCC4)O[C@@H](CO)[C@H]2O3)c1,-2.67% (inactive)
9,Cc1ccc(S(=O)(=O)N(C)C[C@@H]2Oc3ccc(NS(=O)(=O)c4c(C)noc4C)cc3CC(=O)N([C@H](C)CO)C[C@H]2C)cc1,1.73% (inactive)
10,C[C@@H]1CN([C@@H](C)CO)S(=O)(=O)c2ccc(C#Cc3ccc(F)cc3)cc2O[C@H]1CN(C)C(=O)NC1CCCC1,81.9% (active)
11,C[C@@H](NC(=O)C[C@H]1CC[C@@H](NC(=O)Cc2ccccn2)[C@@H](CO)O1)c1ccccc1,105% (active)
12,CCCNC(=O)N1[C@H](CNC(=O)c2cccc(F)c2)[C@H](c2ccccc2)[C@@H]1CO,-0.391% (inactive)
13,COCC(=O)Nc1ccc2c(c1)[C@H]1C[C@H](CC(=O)OC)O[C@@H](CO)[C@H]1O2,-5.98% (inactive)
14,Cc1ccc(S(=O)(=O)N[C@H]2CC[C@@H](CC(=O)NCCCN(C)C)O[C@H]2CO)cc1,-1.04% (inactive)
15,O=C(C[C@@H]1CC[C@@H]2[C@H](COC[C@H](O)CN2Cc2cccc(-c3ccncc3)c2)O1)N1CCOCC1,-0.0585% (inactive)
16,C[C@H](CO)N1C[C@H](C)[C@H](CN(C)C)Oc2ncc(C#Cc3ccc(F)cc3)cc2C1=O,5.93% (inactive) and 8.34% (inactive)
17,CNC(=O)C[C@H]1CC[C@H]2[C@H](COc3ccc(NC(=O)c4cc(C)on4)cc3C(=O)N2C)O1,83.7% (active)
18,C[C@H](CO)N1C[C@H](C)[C@@H](CN(C)C(=O)c2cccc(F)c2)Oc2cc(-c3cncnc3)ccc2S1(=O)=O,4.59% (inactive) and 104% (active) and -0.371% (inactive)
19,C[C@@H]1CCCCO[C@H](CN(C)C(=O)NC2CCCCC2)[C@@H](C)CN([C@H](C)CO)C(=O)c2cc(NS(C)(=O)=O)ccc2O1,3.91% (inactive)
20,Cc1ccc(S(=O)(=O)Nc2ccc3c(c2)C(=O)N([C@@H](C)CO)C[C@@H](C)[C@@H](CN(C)Cc2ccc(C(F)(F)F)cc2)OCCCC[C@@H](C)O3)cc1,54.9% (inactive)
21,C[C@@H]1CCCCO[C@H](CN(C)C(=O)NC2CCCCC2)[C@H](C)CN([C@H](C)CO)C(=O)c2cc(NC(=O)c3ccncc3)ccc2O1,-2.46% (inactive)

row,SMILES,lysis activity
1,CCCN(C)C[C@H]1OCCCC[C@H](C)Oc2ccc(NS(=O)(=O)c3ccc(C)cc3)cc2C(=O)N([C@@H](C)CO)C[C@H]1C,-0.143% (inactive)
2,O=C(Nc1ccccc1)c1cc2ccccc2[nH]1,-9.41% (inactive)
3,COc1ccc(NC(=O)N[C@@H]2C=C[C@H](CC(=O)NC3CCC3)O[C@@H]2CO)cc1,-0.593% (inactive)
4,Cc1noc(C)c1S(=O)(=O)Nc1ccc2c(c1)CC(=O)N([C@@H](C)CO)C[C@H](C)[C@@H](CN(C)S(=O)(=O)c1cn(C)cn1)O2,117% (active)
5,C[C@H]1CN([C@@H](C)CO)C(=O)c2cccc(NS(=O)(=O)c3cn(C)cn3)c2O[C@@H]1CN(C)CC1CCCCC1,82.6% (active)
6,C[C@@H]1CN([C@@H](C)CO)C(=O)c2cc(NC(=O)C3CCCCC3)ccc2O[C@@H]1CN(C)Cc1ccc(C(=O)O)cc1,-4.67% (inactive)
7,C[C@@H]1CN([C@H](C)CO)C(=O)CCCn2cc(nn2)CO[C@@H]1CN(C)Cc1ccccc1C(=O)O,-0.638% (inactive)
8,CO[C@@H]1CN(C)C(=O)c2cc(NC(=O)C3CC3)ccc2OC[C@@H](C)N(C(=O)c2ccccc2F)C[C@@H]1C,44% (inactive)
9,COc1ccc(S(=O)(=O)N2C[C@H](O)COC[C@@H]3O[C@H](CC(=O)NCCN4CCCCC4)CC[C@H]32)cc1,0.16% (inactive)
10,CO[C@@H]1CN(C)C(=O)c2cc(NC(C)=O)ccc2OC[C@H](C)N(CC2CCCCC2)C[C@@H]1C,-3.61% (inactive)
11,COc1cccc(S(=O)(=O)N2C[C@@H](O)COC[C@H]3O[C@H](CC(=O)N4CCCCC4)CC[C@@H]32)c1,52.9% (inactive)
12,C[C@H](CO)N1C[C@H](C)[C@H](CN(C)Cc2ccc(C(F)(F)F)cc2)Oc2c(NC(=O)C3CCOCC3)cccc2C1=O,0.0275% (inactive)
13,CCCNC(=O)N1[C@@H]2c3cccc(=O)n3C[C@H]1[C@H](CO)[C@H]2C(=O)NCC(F)(F)F,-3.09% (inactive)
14,C/C=C/c1ccc([C@H]2[C@@H](CNC(=O)NC(C)C)N(C(=O)C3CCC3)[C@H]2CO)cc1,-1.4% (inactive)
15,C[C@@H]1CN([C@@H](C)CO)C(=O)c2cc(NC(=O)Nc3ccc(F)cc3)ccc2O[C@H]1CN(C)CC1CCCCC1,-0.073% (inactive)
16,CC(=O)N1[C@H](CO)[C@@H](c2ccc(-c3ccccc3)cc2)[C@H]1CNC(=O)C1CC1,73.3% (inactive)
17,Cc1ccc(OCC(=O)Nc2ccc(C(=O)O)cc2NC(=O)COc2ccc(C)c(C)c2)cc1C,-1.83% (inactive)
18,Cc1ccc(OCC(=O)NC(C)c2ccccc2)cc1C (stereo unspecified),204% (active)
19,C[C@H]1CN([C@@H](C)CO)C(=O)c2cc(NC(=O)Nc3ccc4c(c3)OCO4)ccc2O[C@@H]1CN(C)CC1CCCCC1,81.3% (active)
20,COCC(=O)Nc1ccc2c(c1)OC[C@H](C)N(C(=O)Cc1ccccn1)C[C@H](C)[C@@H](OC)CN(C)C2=O,6.59% (inactive)
21,Cc1noc(C)c1NC(=O)N(C)C[C@@H]1Oc2ccc(NC(=O)Nc3cccc4ccccc34)cc2CC(=O)N([C@@H](C)CO)C[C@H]1C,41.1% (inactive)

row,SMILES,lysis activity
1,C[C@@H]1CN([C@H](C)CO)C(=O)c2cccc(NS(=O)(=O)c3cn(C)cn3)c2O[C@H]1CN(C)CC1CC1,-3.67% (inactive)
2,CC(=O)N1[C@H](CO)[C@H](c2ccc(-c3ccccc3)cc2)[C@H]1CNC(=O)C1CC1,90.2% (active)
3,CCCNC(=O)C[C@H]1C[C@@H]2c3cc(NC(=O)C4CCOCC4)ccc3O[C@@H]2[C@H](CO)O1,1.8% (inactive)
4,CO[C@@H]1CN(C)C(=O)c2cc(NC(=O)Nc3cccc(F)c3)ccc2OC[C@H](C)N(C)C[C@@H]1C,98.7% (active)
5,Cc1ccccc1CN(C)C[C@H]1OCc2cn(nn2)CCCC(=O)N([C@@H](C)CO)C[C@H]1C,96.6% (active)
6,C[C@H]1CN([C@@H](C)CO)C(=O)c2cc(NC(=O)Cn3cnnn3)ccc2O[C@H]1CN(C)Cc1ccc(C(=O)O)cc1,-7.7% (inactive)
7,COc1ccc(C#Cc2cnc3c(c2)C(=O)N([C@@H](C)CO)C[C@H](C)[C@@H](CN(C)CC2CCOCC2)O3)cc1,0.473% (inactive)
8,CCCNC(=O)N1[C@@H]2Cn3c(ccc(-c4ccc(OC)cc4)c3=O)[C@H]1[C@@H](C(=O)NC1CCC1)[C@@H]2CO,0.95% (inactive)
9,C[C@H](NC(=O)C[C@@H]1C=C[C@H](NC(=O)CN2CCOCC2)[C@H](CO)O1)c1ccccc1,131% (active)
10,C[C@@H]1CN([C@@H](C)CO)S(=O)(=O)c2ccc(C#Cc3ccc(F)cc3)cc2O[C@@H]1CN(C)CC1CC1,0.211% (inactive)
11,CO[C@@H](CN(C)C(=O)c1cnccn1)[C@@H](C)CN([C@@H](C)CO)S(=O)(=O)c1ccc(F)cc1,59.1% (inactive)
12,C[C@@H]1CN([C@H](C)CO)C(=O)c2cc(NC(=O)CCCCCC(=O)Nc3ccccc3N)ccc2O[C@@H]1CN(C)Cc1ccncc1,0.608% (inactive)
13,CO[C@H]1CN(C)C(=O)c2ccc(NC(=O)C3CC3)cc2OC[C@@H](C)N(Cc2ccc(F)cc2)C[C@@H]1C,95.3% (active)
14,COc1ccc(CN(C)C[C@@H]2OCCCC[C@H](C)Oc3ccc(NC(=O)c4ccccc4)cc3C(=O)N([C@H](C)CO)C[C@H]2C)cc1,-1.71% (inactive)
15,O=C(C[C@@H]1C[C@H]2c3cc(NC(=O)Nc4ccccc4)ccc3O[C@H]2[C@@H](CO)O1)NCc1cccnc1,-4.19% (inactive)
16,C[C@H]1CN([C@@H](C)CO)C(=O)c2ccccc2-c2ccccc2CO[C@H]1CN(C)S(=O)(=O)c1cccc(C#N)c1,82.9% (active)
17,C/C=C/c1cnc2c(c1)C(=O)N([C@@H](C)CO)C[C@@H](C)[C@H](CN(C)Cc1cncnc1)O2,-1.92% (inactive)
18,Cc1noc(C)c1S(=O)(=O)Nc1ccc2c(c1)C(=O)N([C@@H](C)CO)C[C@@H](C)[C@@H](CN(C)Cc1ccccc1)OCCCC[C@H](C)O2,96.8% (active)
19,C[C@@H]1CCCCO[C@H](CN(C)C(=O)Nc2ccc(C(F)(F)F)cc2)[C@@H](C)CN([C@@H](C)CO)C(=O)c2cc(NC(=O)Nc3cccc4ccccc34)ccc2O1,-0.038% (inactive)
